Test system: Fibroblast
Experiment: Multiplex assay against human fibroblast
Assay type: toxicity, cell-based
Outline: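 Compound was added to live cells that had been stained at seeding with Hoechst33342, BioTracker Green Microtubule Cytoskeleton Dye, MitoTracker Red and Annexin V Alexa Fluor 680, and imaging followed on a CQ1 microscope at 37°C and 5% CO2. CellPathfinder machine-learning gating divided cells into Hoechst high-intensity objects or normal cells, normal cells into healthy, pyknosed or fragmented nuclei, and pyknosed cells into mitotic or apoptotic. Tubulin, mitochondrial-mass and membrane-permeability phenotypes are per cents of healthy-nucleus cells.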

[1] = 12 h, 1 µM, compound concentration 1 uM, replicate 1
[2] = 12 h, 1 µM, compound concentration 1 uM, replicate 2
[3] = 12 h, 10 µM, compound concentration 10 uM, replicate 1
[4] = 12 h, 10 µM, compound concentration 10 uM, replicate 2
[5] = 24 h, 1 µM, compound concentration 1 uM, replicate 1
[6] = 24 h, 1 µM, compound concentration 1 uM, replicate 2
[7] = 24 h, 10 µM, compound concentration 10 uM, replicate 1
[8] = 24 h, 10 µM, compound concentration 10 uM, replicate 2
[9] = 48 h, 1 µM, compound concentration 1 uM, replicate 1
[10] = 48 h, 1 µM, compound concentration 1 uM, replicate 2
[11] = 48 h, 10 µM, compound concentration 10 uM, replicate 1
[12] = 48 h, 10 µM, compound concentration 10 uM, replicate 2

OCCCNc1cc(-c2ccnc(Nc3cccc(Cl)c3)n2)ccn1
Population Apoptotic (%) [1]: 58%
Population Fragmented Nuclei (%) [1]: 15%
Population Healthy Nuclei (%) [1]: 66%
Population Hoechst High Intensity Objects (%) [1]: 4%
Population Membrane Permeable-Phenotype (%) [1]: 0%
Population Mitochondria Different-Phenotype (%) [1]: 9%
Population Mitotic Cells (%) [1]: 41%
Population Normal (%) [1]: 95%
Population Pyknosed Nuclei (%) [1]: 18%
Population Tubulin-Different-Phenotype (%) [1]: 52%
Total Cell Count [1]: 139
Population Apoptotic (%) [2]: 50%
Population Fragmented Nuclei (%) [2]: 21%
Population Healthy Nuclei (%) [2]: 53%
Population Hoechst High Intensity Objects (%) [2]: 6%
Population Membrane Permeable-Phenotype (%) [2]: 5%
Population Mitochondria Different-Phenotype (%) [2]: 13%
Population Mitotic Cells (%) [2]: 50%
Population Normal (%) [2]: 93%
Population Pyknosed Nuclei (%) [2]: 24%
Population Tubulin-Different-Phenotype (%) [2]: 47%
Total Cell Count [2]: 138
Population Apoptotic (%) [3]: 61%
Population Fragmented Nuclei (%) [3]: 38%
Population Healthy Nuclei (%) [3]: 44%
Population Hoechst High Intensity Objects (%) [3]: 10%
Population Membrane Permeable-Phenotype (%) [3]: 9%
Population Mitochondria Different-Phenotype (%) [3]: 25%
Population Mitotic Cells (%) [3]: 38%
Population Normal (%) [3]: 89%
Population Pyknosed Nuclei (%) [3]: 17%
Population Tubulin-Different-Phenotype (%) [3]: 88%
Total Cell Count [3]: 136
Population Apoptotic (%) [4]: 52%
Population Fragmented Nuclei (%) [4]: 65%
Population Healthy Nuclei (%) [4]: 24%
Population Hoechst High Intensity Objects (%) [4]: 6%
Population Membrane Permeable-Phenotype (%) [4]: 20%
Population Mitochondria Different-Phenotype (%) [4]: 11%
Population Mitotic Cells (%) [4]: 47%
Population Normal (%) [4]: 93%
Population Pyknosed Nuclei (%) [4]: 9%
Population Tubulin-Different-Phenotype (%) [4]: 84%
Total Cell Count [4]: 227
Population Apoptotic (%) [5]: 56%
Population Fragmented Nuclei (%) [5]: 16%
Population Healthy Nuclei (%) [5]: 65%
Population Hoechst High Intensity Objects (%) [5]: 2%
Population Membrane Permeable-Phenotype (%) [5]: 1%
Population Mitochondria Different-Phenotype (%) [5]: 20%
Population Mitotic Cells (%) [5]: 43%
Population Normal (%) [5]: 97%
Population Pyknosed Nuclei (%) [5]: 17%
Population Tubulin-Different-Phenotype (%) [5]: 60%
Total Cell Count [5]: 136
Population Apoptotic (%) [6]: 46%
Population Fragmented Nuclei (%) [6]: 29%
Population Healthy Nuclei (%) [6]: 48%
Population Hoechst High Intensity Objects (%) [6]: 3%
Population Membrane Permeable-Phenotype (%) [6]: 6%
Population Mitochondria Different-Phenotype (%) [6]: 10%
Population Mitotic Cells (%) [6]: 53%
Population Normal (%) [6]: 96%
Population Pyknosed Nuclei (%) [6]: 22%
Population Tubulin-Different-Phenotype (%) [6]: 55%
Total Cell Count [6]: 139
Population Apoptotic (%) [7]: 80%
Population Fragmented Nuclei (%) [7]: 36%
Population Healthy Nuclei (%) [7]: 42%
Population Hoechst High Intensity Objects (%) [7]: 11%
Population Membrane Permeable-Phenotype (%) [7]: 7%
Population Mitochondria Different-Phenotype (%) [7]: 46%
Population Mitotic Cells (%) [7]: 20%
Population Normal (%) [7]: 88%
Population Pyknosed Nuclei (%) [7]: 20%
Population Tubulin-Different-Phenotype (%) [7]: 86%
Total Cell Count [7]: 138
Population Fragmented Nuclei (%) [8]: 63%
Population Healthy Nuclei (%) [8]: 27%
Population Hoechst High Intensity Objects (%) [8]: 6%
Population Membrane Permeable-Phenotype (%) [8]: 12%
Population Mitochondria Different-Phenotype (%) [8]: 9%
Population Normal (%) [8]: 93%
Population Pyknosed Nuclei (%) [8]: 9%
Population Tubulin-Different-Phenotype (%) [8]: 80%
Total Cell Count [8]: 218
Population Apoptotic (%) [9]: 46%
Population Fragmented Nuclei (%) [9]: 27%
Population Healthy Nuclei (%) [9]: 47%
Population Hoechst High Intensity Objects (%) [9]: 8%
Population Membrane Permeable-Phenotype (%) [9]: 1%
Population Mitochondria Different-Phenotype (%) [9]: 20%
Population Mitotic Cells (%) [9]: 53%
Population Normal (%) [9]: 91%
Population Pyknosed Nuclei (%) [9]: 25%
Population Tubulin-Different-Phenotype (%) [9]: 66%
Total Cell Count [9]: 136
Population Apoptotic (%) [10]: 37%
Population Fragmented Nuclei (%) [10]: 36%
Population Healthy Nuclei (%) [10]: 30%
Population Hoechst High Intensity Objects (%) [10]: 7%
Population Membrane Permeable-Phenotype (%) [10]: 5%
Population Mitochondria Different-Phenotype (%) [10]: 24%
Population Mitotic Cells (%) [10]: 62%
Population Normal (%) [10]: 92%
Population Pyknosed Nuclei (%) [10]: 32%
Population Tubulin-Different-Phenotype (%) [10]: 45%
Total Cell Count [10]: 132
Population Apoptotic (%) [11]: 91%
Population Fragmented Nuclei (%) [11]: 39%
Population Healthy Nuclei (%) [11]: 39%
Population Hoechst High Intensity Objects (%) [11]: 14%
Population Membrane Permeable-Phenotype (%) [11]: 15%
Population Mitochondria Different-Phenotype (%) [11]: 42%
Population Mitotic Cells (%) [11]: 8%
Population Normal (%) [11]: 85%
Population Pyknosed Nuclei (%) [11]: 21%
Population Tubulin-Different-Phenotype (%) [11]: 77%
Total Cell Count [11]: 134
Population Apoptotic (%) [12]: 85%
Population Fragmented Nuclei (%) [12]: 58%
Population Healthy Nuclei (%) [12]: 30%
Population Hoechst High Intensity Objects (%) [12]: 6%
Population Membrane Permeable-Phenotype (%) [12]: 20%
Population Mitochondria Different-Phenotype (%) [12]: 20%
Population Mitotic Cells (%) [12]: 14%
Population Normal (%) [12]: 93%
Population Pyknosed Nuclei (%) [12]: 11%
Population Tubulin-Different-Phenotype (%) [12]: 64%
Total Cell Count [12]: 192

— ChEMBL document CHEMBL5058577, “EUbOPEN Chemogenomics Library 2 (Multiplex)” (2022)
